Activity calls are given as the source filed them.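 Rule for the calls, unless noted: active = viability at or under a set limit in both replicates, limit being median viability minus 3 SD (cut at about 48% in these data, passing the limit was not always enough); inconclusive = at or under the limit in just one replicate; inactive = at or above the limit in both replicates.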
Experiments:
[1] = HUVEC growth inhibition – cell-based, human, primary screen (AID 575;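 active = viability at or below 30% in both replicate assays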;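 note: 100% = median of untreated cell wells with 0.1% DMSO on each plate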); details: HUVEC proliferation, CellTiter-Glo luminescence, 72 h; at 10 µM; stronger effect = lower value
How it was run: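 Material: primary human umbilical vein endothelial cells / Schedule: 72 h exposure, 37 °C, 5% CO2, 30 min RT equilibration / Signal: ATP-based CellTiter-Glo luminescent read / Read-out basis: percent of median DMSO-control luminescence / Control set: 32 DMSO-only cell-control wells (high), 32 MePR drug-control wells (low) per plate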

[2] = H69AR cell proliferation blockers – human, duplicate replicates, primary screen (AID 580); details: H69AR lung tumor cells viability, ATP luminescence, 72 h; at 10 µM; stronger effect = lower value;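 note: 100% = mean luminescence of untreated wells and 0% = no signal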
[3] = MRP1 drug-resistance reversers in H69AR cells – cell-based, doxorubicin co-treatment, pilot screen (AID 601;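 active = viability loss from added drug above about 55%, and viability with drug at most 40%, in both replicates, limit read from the data, passing the limit was not always enough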); details: CellTiter-Glo, 72 h, at 10 µM; for differential viability (reversal): stronger effect = higher value
[4] = yeast transport mutant growth inhibition pilot in 384-well plates, post-Golgi transport modulator project (AID 636; in the data active = inhibition above about 31%); details: absorbance 615 nm, about 18 h, stronger effect = higher value
[5] = growth suppression of yeast trafficking mutant, preliminary HTS, modulators of trafficking downstream of Golgi apparatus project, 1536-format plate, OD 615 nm (AID 637; in the data active = inhibition above about 30%); details: yeast transport mutant growth, absorbance 615 nm, 18 h; stronger effect = higher value
[6] = H69AR cells + 2 uM doxorubicin, measured here: viability with 2 uM doxorubicin, stronger effect = lower value
[7] = H69AR cells, compound alone cytotoxicity

| Structure (SMILES) | viability [1] | viability [2] | differential viability (reversal) ([3]; H69AR cells + 2 uM doxorubicin) | viability [3, 6] [%] | viability [3, 7] [%] | inhibition [4] | inhibition [5] |
| --- | --- | --- | --- | --- | --- | --- | --- |
| CN(CC(=O)O)S(=O)(=O)c1cc(Cl)ccc1Cl | 112% (inactive) | 96.8% (inactive) | 12.2% (inactive) | 84.6 | 96.8 | -2.53% (inactive) | -5.24% (inactive) |
| CCN1CCN(Cc2ccccc2NC(=O)Nc2ccc(C)cc2)CC1 | 89.7% (inactive) | 98% (inactive) | 11.2% (inactive) | 86.8 | 98 | -5.92% (inactive) | -0.16% (inactive) |
| CCn1c(SCC(=O)Nc2ccc(C(=O)OC)cc2)nnc1-c1cccs1 | 109% (inactive) | 92.3% (inactive) | 5.75% (inactive) | 86.6 | 92.3 | -6% (inactive) | 6.98% (inactive) |
| CCc1ccc(NC(=O)c2cccnc2)cc1 | 95.9% (inactive) | 105% (inactive) | 23.7% (inactive) | 81.7 | 105 | -7.2% (inactive) | -3.02% (inactive) |
| CCOC(=O)N1CCN(C(=O)C(NS(=O)(=O)c2cccc3nsnc23)c2ccccc2)CC1 (stereo not given) | 100% (inactive) | 94.2% (inactive) | -6.95% (inactive) | 101 | 94.2 | -3.38% (inactive) | -0.63% (inactive) |
| CCc1nc(C)ccc1OCC(=O)O | 102% (inactive) | 93% (inactive) | -12.6% (inactive) | 106 | 93 | 4.8% (inactive) | 2.7% (inactive) |
| CCOCCCNC(=O)C1CCCN(S(=O)(=O)CC)C1 (stereo not given) | 115% (inactive) | 94.5% (inactive) | -3.11% (inactive) | 97.6 | 94.5 | -6.53% (inactive) | 2.06% (inactive) |
| O=C(c1cc(-c2cccs2)on1)N1CCc2ccccc2C1 | 103% (inactive) | 104% (inactive) | 21.8% (inactive) | 81.8 | 104 | -2.24% (inactive) | -0.48% (inactive) |
| Cc1cccc(NC(=O)CN(C)S(=O)(=O)c2ccccc2)n1 | 107% (inactive) | 95.2% (inactive) | 9.79% (inactive) | 85.4 | 95.2 | -6.18% (inactive) | 2.54% (inactive) |
| CC(C)OC(=O)CSc1nnc(-c2ccccn2)n1-c1ccccc1 | 87.3% (inactive) | 92.1% (inactive) | -2.68% (inactive) | 94.8 | 92.1 | -1.87% (inactive) | -9.52% (inactive) |
| Cn1c(=O)n(C)c2cc(NC(=O)C(F)(F)F)ccc21 | 68.9% (inactive) | 97.4% (inactive) | 11.6% (inactive) | 85.8 | 97.4 | -0.92% (inactive) | -7.94% (inactive) |
| O=C(CSc1nc2c(sc3ccccc32)c(=O)n1Cc1ccco1)NCC1CCCO1 (stereo not given) | 78.8% (inactive) | 81.2% (inactive) | -4.63% (inactive) | 85.8 | 81.2 | -1.17% (inactive) | 5.71% (inactive) |
| O=C(O)C1CC=CCC1C(=O)Nc1cccc(C(=O)N2CCCCC2)c1 (stereo not given) | 107% (inactive) | 91.9% (inactive) | 7.67% (inactive) | 84.2 | 91.9 | -5.2% (inactive) | 9.21% (inactive) |
| Nc1nnc(SCC(=O)N2CCN(c3ccccc3)CC2)n1-c1ccccc1 | 80.6% (inactive) | 90% (inactive) | 7.97% (inactive) | 82.1 | 90 | -0.78% (inactive) | 2.06% (inactive) |
| COc1ccc(C(=O)N2CCOCC2)cc1Br | 116% (inactive) | 101% (inactive) | 5.83% (inactive) | 95 | 101 | -2.24% (inactive) | -4.92% (inactive) |
| CC(OC(=O)c1cccc(NS(C)(=O)=O)c1)C(=O)Nc1ccc(N2CCOCC2)cc1 (stereo not given) | 98.9% (inactive) | 96% (inactive) | 9.84% (inactive) | 86.1 | 96 | 0.78% (inactive) | -2.54% (inactive) |
| C=CCn1c(=O)[nH]c2cc(C(=O)N3CCN(c4ccc(C(C)=O)cc4)CC3)ccc2c1=O | 68.5% (inactive) | 92.4% (inactive) | 13.4% (inactive) | 79 | 92.4 | -1.97% (inactive) | -5.71% (inactive) |
| Cc1c(NC(=O)c2cnn3c2NC(c2ccco2)CC3C(F)(F)F)c(=O)n(-c2ccccc2)n1C (stereo not given) | 81.5% (inactive) | 103% (inactive) | 15.8% (inactive) | 87 | 103 | -2.47% (inactive) | 3.65% (inactive) |
| CS(=O)(=O)N(CC(=O)N1CCN(c2cccc(Cl)c2)CC1)C1CCCCC1 | 80.6% (inactive) | 79.6% (inactive) | -7.54% (inactive) | 87.1 | 79.6 | -4.29% (inactive) | -7.78% (inactive) |
| COc1ccc(-c2noc(CCC(=O)Nc3nc4ccccc4s3)n2)cc1 | 88.2% (inactive) | 88.1% (inactive) | -3.04% (inactive) | 91.1 | 88.1 | 2.21% (inactive) | 7.46% (inactive) |
